# Experimental data from ChEMBL document CHEMBL4257448, “Deciphering the origins of molecular toxicity of combretastatin A4 and its glycoconjugates: interactions with major drug transporters and their safety profiles in vitro and in vivo” (Medchemcomm, 2017).
# Legend:
# [1] = target: T1, Solute carrier family 22 member 1 (Homo sapiens, UniProt O15245); assay: Inhibition of human OCT1 expressed in HEK293 cells assessed as Asp+ uptake after 10 mins by fluorescence assay; type: cell-based; settings: for inhibition (INH): human, hek293, 10 min
# T1 sequence (O15245 whole entry): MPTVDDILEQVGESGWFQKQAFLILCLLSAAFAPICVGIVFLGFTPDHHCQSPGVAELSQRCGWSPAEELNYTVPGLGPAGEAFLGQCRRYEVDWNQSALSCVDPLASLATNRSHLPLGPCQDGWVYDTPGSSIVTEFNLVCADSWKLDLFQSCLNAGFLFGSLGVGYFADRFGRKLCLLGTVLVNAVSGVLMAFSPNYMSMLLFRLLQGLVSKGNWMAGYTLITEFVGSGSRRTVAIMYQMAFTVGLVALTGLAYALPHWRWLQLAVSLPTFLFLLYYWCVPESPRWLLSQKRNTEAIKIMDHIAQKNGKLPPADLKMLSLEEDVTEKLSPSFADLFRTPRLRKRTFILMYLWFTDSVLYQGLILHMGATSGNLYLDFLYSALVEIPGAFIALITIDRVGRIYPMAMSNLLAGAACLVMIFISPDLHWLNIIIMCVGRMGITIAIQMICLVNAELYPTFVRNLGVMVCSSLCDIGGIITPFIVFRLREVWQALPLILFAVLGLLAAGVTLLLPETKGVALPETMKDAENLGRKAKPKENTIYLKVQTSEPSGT
# Outline: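 Stably transfected HEK293 cells (human OAT1, OAT3, OCT1, OCT2, OATP1B3, OATP2B1) and mock cells were assayed 16 h after seeding in HEPES uptake buffer, pH 7.2, with fluorescent probe ± compound. Incubation was 5 min for OAT1/3 and OATPs, and 10 min for OCT1/2. Reference inhibitors were probenecid (OATs), quinine (OCTs) and rifampicin (OATPs). Uptake was stopped with ice-cold PBS and cells were lysed in Tris/Triton. Fluorescence was normalised to BCA protein; triplicates, repeated 2–3 times.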
# [2] = target: T2, Solute carrier organic anion transporter family member 2B1 (Homo sapiens, UniProt O94956); assay: Substrate activity at human OATP2B1 expressed in HEK293 cells assessed as compound uptake by HPLC-UV method relative to control; type: ADME, cell-based
# T2 sequence (O94956 whole entry): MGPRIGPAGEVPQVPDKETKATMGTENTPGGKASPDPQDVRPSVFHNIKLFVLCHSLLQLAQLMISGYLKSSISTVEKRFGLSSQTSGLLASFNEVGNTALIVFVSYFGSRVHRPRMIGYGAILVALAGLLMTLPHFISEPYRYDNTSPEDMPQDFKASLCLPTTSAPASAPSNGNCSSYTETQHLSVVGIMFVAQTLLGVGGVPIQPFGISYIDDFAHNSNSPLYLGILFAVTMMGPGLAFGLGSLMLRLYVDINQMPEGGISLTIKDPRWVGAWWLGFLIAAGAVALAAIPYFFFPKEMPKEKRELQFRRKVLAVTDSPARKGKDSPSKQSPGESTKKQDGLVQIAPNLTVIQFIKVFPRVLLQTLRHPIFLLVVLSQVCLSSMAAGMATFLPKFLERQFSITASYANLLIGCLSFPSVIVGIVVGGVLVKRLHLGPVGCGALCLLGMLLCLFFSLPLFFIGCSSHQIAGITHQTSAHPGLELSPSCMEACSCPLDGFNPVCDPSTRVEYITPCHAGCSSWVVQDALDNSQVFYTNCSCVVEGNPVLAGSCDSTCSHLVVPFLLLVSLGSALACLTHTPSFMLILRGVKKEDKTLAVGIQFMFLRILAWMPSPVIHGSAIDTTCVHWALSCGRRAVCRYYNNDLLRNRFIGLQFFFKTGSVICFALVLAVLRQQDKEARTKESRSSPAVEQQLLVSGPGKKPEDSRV
# [3] = target: T1, Solute carrier family 22 member 1; assay: Substrate activity at human OCT1 expressed in HEK293 cells assessed as compound uptake by HPLC-UV method; type: ADME, cell-based
# HT-29 = assay: […] for human HT-29 cells assessed as reduction in cell viability after 72 hrs by MTT assay; type: functional
# Outline: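 HT29 cells were cultured in RPMI-1640 with glutamine and 10% FBS, seeded at 2000–7500 cells/well, and exposed for 72 h to drug in DMSO (final DMSO <0.1%). MTT was added at 0.83 mg mL−1 final and incubated overnight, then cells were lysed in SDS/HCl and read at 570 nm. Survival was expressed as percent of drug-free control; five replicate wells.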
# Mus musculus = assay: Ratio of compound MTD to CA4 MTD in ip dosed DBA/2 mouse assessed as reduction in 15% body weight administered as daily dose for 3 days; type: ADME, organism-based; settings: in vivo, 72 h
# [4] = target: T2, Solute carrier organic anion transporter family member 2B1; assay: Substrate activity at human OATP2B1 expressed in HEK293 cells assessed as compound uptake in presence of OATP2B1 inhibitor rifampicin by HPLC-UV method; type: ADME, cell-based
# [5] = Drug uptake in mock transfected HEK293 cells in presence of OATP2B1 inhibitor rifampicin by HPLC-UV method; type: ADME, cell-based; settings: human
# [6] = Ratio of CA4 aqueous solubility to test compound aqueous solubility; type: physicochemical; settings: buffer
# [7] = Drug uptake in mock transfected HEK293 cells by HPLC-UV assay; type: ADME, cell-based; settings: human
Structure (SMILES),IC50 [1],inhibition (INH) [1],Drug uptake [2],Drug uptake [3],Ratio IC50 (HT-29),Ratio (Mus musculus),Drug uptake [4],Drug uptake [5],Ratio [6],Drug uptake [7]
COc1ccc(/C=C\c2cc(OC)c(OC)c(OC)c2)cc1O[C@@H]1O[C@H](CO)[C@@H](O)[C@H](O)[C@H]1O,> 200 µM,Dose-dependent effect,60%,Not Active,9.59,16,Active,Active,610,
COc1ccc(/C=C\c2cc(OC)c(OC)c(OC)c2)cc1O [COMBRETASTATIN A4],> 200 µM,Dose-dependent effect,,Active,,,,,,Active
